Data reported in ChEMBL document CHEMBL4251593, “Nontoxic combretafuranone analogues with high in vitro antibacterial activity” (Eur J Med Chem, 2018).
Converted amounts (≈) assume the structure as drawn. The source made the active and inactive calls. No cut-off for these calls is given here.

Tests used:
[1] = system: TERT-RPE1; experiment: Cytotoxicity against human RPE1 cells assessed as reduction in cell viability after 48 hrs by ATPlite-based luminescent assay; conditions: RPE-1, 48 h
Summary of the method: (§1)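 Cells were grown […] with 10% FBS, glutamax, NEAA and pen/strep at 37 °C, 5% CO2. Media were DMEM for RPE-1, HepG2 and BJ (BJ plus 10 ng/ml bFGF), F-12K for PC3, and IMDM for K562/HL-60. Cells were seeded at 500 per well and dosed from DMSO at 12 concentrations, 40 µM to 1 nM, in triplicate. After 48 h, intracellular ATP was read by luminescence. ED50 was obtained by variable-slope nonlinear regression.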

[2] = system: BJ; experiment: Cytotoxicity against human BJ cells assessed as reduction in cell viability after 48 hrs by ATPlite-based luminescent assay; summary of the method: as §1
[3] = system: K562; experiment: Cytotoxicity against human K562 cells assessed as reduction in cell viability after 48 hrs by ATPlite-based luminescent assay; conditions: K562, 48 h; summary of the method: as §1
[4] = system: HL-60; experiment: Cytotoxicity against human HL60 cells assessed as reduction in cell viability after 48 hrs by ATPlite-based luminescent assay; conditions: HL-60, 48 h; summary of the method: as §1
[5] = system: PC-3; experiment: Cytotoxicity against human PC3 cells assessed as reduction in cell viability after 48 hrs by ATPlite-based luminescent assay; conditions: PC-3, 48 h; summary of the method: as §1
[6] = system: MCF7; experiment: Cytotoxicity against human MCF7 cells assessed as reduction in cell viability after 48 hrs by ATPlite-based luminescent assay; conditions: MCF7, 48 h
[7] = system: HepG2; experiment: Cytotoxicity against human HepG2 cells assessed as reduction in cell viability after 48 hrs by ATPlite-based luminescent assay; conditions: HepG2, 48 h; summary of the method: as §1
[8] = system: TERT-RPE1; experiment: Induction of apoptosis in human RPE1 cells assessed as caspase 3/7 activity after 24 hrs by caspase-glo luminescent assay; type: cell-based; conditions: RPE-1, 24 h
Summary of the method: (§2)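 Cells were seeded at 500 per well in their growth media and exposed to 12 concentrations from 40 µM to 1 nM, delivered from DMSO, in triplicate. After 24 h, caspase-3/7 activity was read by Caspase-Glo luminescence. Data were normalized and ED50 was fitted by variable-slope nonlinear regression.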

[9] = system: K562; experiment: Induction of apoptosis in human K562 cells assessed as caspase 3/7 activity after 24 hrs by caspase-glo luminescent assay; type: cell-based; conditions: K562, 24 h; summary of the method: as §2
[10] = system: HL-60; experiment: Induction of apoptosis in human HL60 cells assessed as caspase 3/7 activity after 24 hrs by caspase-glo luminescent assay; type: cell-based; conditions: HL-60, 24 h; summary of the method: as §2
[11] = system: PC-3; experiment: Induction of apoptosis in human PC3 cells assessed as caspase 3/7 activity after 24 hrs by caspase-glo luminescent assay; type: cell-based; conditions: PC-3, 24 h; summary of the method: as §2
[12] = system: HepG2; experiment: Induction of apoptosis in human HepG2 cells assessed as caspase 3/7 activity after 24 hrs by caspase-glo luminescent assay; type: cell-based; conditions: HepG2, 24 h; summary of the method: as §2
[13] = system: Staphylococcus aureus; experiment: Antibacterial activity against Staphylococcus aureus ATCC 6538 after 24 hrs by microdilution assay; type: functional; conditions: ATCC 6538, 24 h
[14] = system: Staphylococcus aureus; experiment: Antibacterial activity against methicillin-resistant Staphylococcus aureus HK5996/08 clinical isolate after 24 hrs by microdilution assay; type: functional; conditions: HK5996/08, 24 h
[15] = system: Staphylococcus epidermidis; experiment: Antibacterial activity against Staphylococcus epidermidis HK6966/08 clinical isolate after 24 hrs by microdilution assay; type: functional; conditions: HK6966/08, 24 h
[16] = system: Enterococcus sp.; experiment: Antibacterial activity against Enterococcus sp. HK14365/08 clinical isolate after 24 hrs by microdilution assay; type: functional; conditions: HK14365/08, 24 h
[17] = system: Escherichia coli; experiment: Antibacterial activity against Escherichia coli ATCC 8739 after 24 hrs by microdilution assay; type: functional; conditions: ATCC 8739, 24 h
Summary of the method: (§3)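 Broth microdilution in Mueller-Hinton medium buffered to pH 7.4 (±0.2), with DMSO as diluent at no more than 2% final. Compounds were tested as 2-fold serial dilutions from 2000 to 0.488 µmol/l. The inoculum was 0.5 McFarland (1.5×10^8 cfu/ml). Plates were held at 37 °C and read visually at 24 and 48 h. MIC was taken as 95% growth inhibition versus control, determined twice in duplicate.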

[18] = system: Klebsiella pneumoniae; experiment: Antibacterial activity against Klebsiella pneumoniae HK11750/08 clinical isolate after 24 hrs by microdilution assay; type: functional; conditions: HK11750/08, 24 h
[19] = system: Klebsiella pneumoniae; experiment: Antibacterial activity against Klebsiella pneumoniae HK14368/08 clinical isolate after 24 hrs by microdilution assay; type: functional; conditions: HK14368/08, 24 h
[20] = system: Pseudomonas aeruginosa; experiment: Antibacterial activity against Pseudomonas aeruginosa ATCC 9027 after 24 hrs by microdilution assay; type: functional; conditions: ATCC 9027, 24 h; summary of the method: as §3
[21] = system: Staphylococcus aureus; experiment: Antibacterial activity against Staphylococcus aureus ATCC 6538 after 48 hrs by microdilution assay; type: functional; conditions: ATCC 6538, 48 h
[22] = system: Staphylococcus aureus; experiment: Antibacterial activity against methicillin-resistant Staphylococcus aureus HK5996/08 clinical isolate after 48 hrs by microdilution assay; type: functional; conditions: HK5996/08, 48 h
[23] = system: Staphylococcus epidermidis; experiment: Antibacterial activity against Staphylococcus epidermidis HK6966/08 clinical isolate after 48 hrs by microdilution assay; type: functional; conditions: HK6966/08, 48 h
[24] = system: Enterococcus sp.; experiment: Antibacterial activity against Enterococcus sp. HK14365/08 clinical isolate after 48 hrs by microdilution assay; type: functional; conditions: HK14365/08, 48 h
[25] = system: Escherichia coli; experiment: Antibacterial activity against Escherichia coli ATCC 8739 after 48 hrs by microdilution assay; type: functional; conditions: ATCC 8739, 48 h; summary of the method: as §3
[26] = system: Klebsiella pneumoniae; experiment: Antibacterial activity against Klebsiella pneumoniae HK11750/08 clinical isolate after 48 hrs by microdilution assay; type: functional; conditions: HK11750/08, 48 h
[27] = system: Klebsiella pneumoniae; experiment: Antibacterial activity against Klebsiella pneumoniae HK14368/08 clinical isolate after 48 hrs by microdilution assay; type: functional; conditions: HK14368/08, 48 h
[28] = system: Pseudomonas aeruginosa; experiment: Antibacterial activity against Pseudomonas aeruginosa ATCC 9027 after 48 hrs by microdilution assay; type: functional; conditions: ATCC 9027, 48 h; summary of the method: as §3
[29] = system: Candida albicans; experiment: Antifungal activity against Candida albicans ATCC 44859 up to 1 mM after 24 to 48 hrs by microdilution assay; type: functional, organism-based
Summary of the method: (§4)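 Fungal microdilution following modified CLSI M27-A3/M38-A2, in RPMI 1640 with L-glutamine and 0.165 M MOPS at pH 7.0, with DMSO no more than 2% final. Compounds were 2-fold serially diluted from 2000 to 0.488 µmol/l. The inoculum was 5×10^3 cfu/ml. Incubation was at 35 °C, read visually at 24/48 h (T. mentagrophytes at 72/120 h). MIC was IC80 for yeasts and IC50 for filamentous fungi, determined twice in duplicate.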

[30] = system: Candida albicans; experiment: Antifungal activity against Candida albicans ATCC 90028 up to 1 mM after 24 to 48 hrs by microdilution assay; type: functional, organism-based; summary of the method: as §4
[31] = system: Candida parapsilosis; experiment: Antifungal activity against Candida parapsilosis ATCC 22019 up to 1 mM after 24 to 48 hrs by microdilution assay; type: functional, organism-based; summary of the method: as §4
[32] = system: Pichia kudriavzevii; experiment: Antifungal activity against Candida krusei ATCC 6258 up to 1 mM after 24 to 48 hrs by microdilution assay; type: functional, organism-based; summary of the method: as §4
[33] = system: Pichia kudriavzevii; experiment: Antifungal activity against Candida krusei E28 clinical isolate up to 1 mM after 24 to 48 hrs by microdilution assay; type: functional, organism-based; summary of the method: as §4
[34] = system: Candida tropicalis; experiment: Antifungal activity against Candida tropicalis 156 clinical isolate up to 1 mM after 24 to 48 hrs by microdilution assay; type: functional, organism-based; summary of the method: as §4
[35] = system: Nakaseomyces glabratus; experiment: Antifungal activity against Candida glabrata 20/I clinical isolate up to 1 mM after 24 to 48 hrs by microdilution assay; type: functional, organism-based; summary of the method: as §4
[36] = system: Clavispora lusitaniae; experiment: Antifungal activity against Candida lusitaniae 2446/I clinical isolate up to 1 mM after 24 to 48 hrs by microdilution assay; type: functional, organism-based; summary of the method: as §4
[37] = system: Trichosporon asahii; experiment: Antifungal activity against Trichosporon asahii 1188 clinical isolate up to 1 mM after 24 to 48 hrs by microdilution assay; type: functional, organism-based; summary of the method: as §4
[38] = system: Aspergillus fumigatus; experiment: Antifungal activity against Aspergillus fumigatus 231 up to 1 mM after 24 to 48 hrs by microdilution assay; type: functional, organism-based; summary of the method: as §4
[39] = system: Lichtheimia corymbifera; experiment: Antifungal activity against Absidia corymbifera 272 up to 1 mM after 24 to 48 hrs by microdilution assay; type: functional, organism-based; summary of the method: as §4
[40] = system: Trichophyton mentagrophytes; experiment: Antifungal activity against Trichophyton mentagrophytes 445 up to 1 mM after 72 to 120 hrs by microdilution assay; type: functional, organism-based; summary of the method: as §4

Compound: O=C1OCC(c2ccccc2)=C1c1ccc(Br)cc1
- IC50 [1]: > 40 µM
- IC50 [2]: > 40 µM
- IC50 [3]: > 40 µM
- IC50 [4]: > 40 µM
- IC50 [5]: > 40 µM
- IC50 [6]: > 40 µM
- IC50 [7]: > 40 µM
- IC50 [8]: > 40 µM
- IC50 [9]: > 40 µM
- IC50 [10]: > 40 µM
- IC50 [11]: > 40 µM
- IC50 [12]: > 40 µM
- MIC95 [13]: 3.9 µM (≈ 1.23 µg/mL)
- MIC95 [14]: 31.2 µM (≈ 9.85 µg/mL)
- MIC95 [15]: 31.2 µM (≈ 9.85 µg/mL)
- MIC95 [16]: > 1000 µM
- MIC95 [17]: > 1000 µM
- MIC95 [18]: > 1000 µM
- MIC95 [19]: > 1000 µM
- MIC95 [20]: > 1000 µM
- MIC95 [21]: 15.6 µM (≈ 4.92 µg/mL)
- MIC95 [22]: 62.5 µM (≈ 19.7 µg/mL)
- MIC95 [23]: 62.5 µM (≈ 19.7 µg/mL)
- MIC95 [24]: > 1000 µM
- MIC95 [25]: > 1000 µM
- MIC95 [26]: > 1000 µM
- MIC95 [27]: > 1000 µM
- MIC95 [28]: > 1000 µM
- Activity [29]: inactive
- Activity [30]: inactive
- Activity [31]: inactive
- Activity [32]: inactive
- Activity [33]: inactive
- Activity [34]: inactive
- Activity [35]: inactive
- Activity [36]: inactive
- Activity [37]: inactive
- Activity [38]: inactive
- Activity [39]: inactive
- Activity [40]: inactive
